In ChEMBL document CHEMBL4038303, “Simultaneous Drug Targeting of the Promoter MYC G-Quadruplex and BCL2 i-Motif in Diffuse Large B-Cell Lymphoma Delays Tumor Growth” (J Med Chem, 2017):
Activity calls are given as the source filed them. No cut-off for these calls is given here.

Columns and labels:
U2932 [1] = assay: Potentiation of CPA-induced antitumor activity against human U2932 cells xenografted in SCID mouse assessed as tumor growth inhibition at 10 mg/kg, ip for 5 days cotreated with 7.5 mg/kg NSC-338258 measured on day 9 post first treatment (reference value: 50%); assay type: functional
How it was run: (§1)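 U2932 DLBCL cells (10 × 10^6 in 100 μL sterile saline, viability >91%) injected subcutaneously into left flank of SCID mice (6−8 weeks, immunoglobulin ≤20 μg/mL). Mice pair-matched by tumor volume. Drugs given ip daily for 5 days, CPA 30 mg/kg; controls received all diluents. Tumor volume = a2 × b/2 (a smallest, b largest diameter); n = 5−8; Grubbs' test for outliers.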

Homo sapiens [2] = species on record: Homo sapiens; assay: Stabilization of BCL2 i-motif promoter DNA in BCL2 and MYC translocation-positive human VAL cells assessed as potentiation of CPA-induced cytotoxicity by measuring fold reduction in CPA IC50 at 2 to 3 uM after 96 hrs by MTS assay
How it was run: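 MTS viability assay. 100 000 cells incubated 96 h with increasing CPA alone or with ligand (1−3 μM). Viability expressed relative to untreated cells. CPA IC50 fitted by Boltzmann sigmoidal equation with variable slope, and fold change in IC50 taken from the fitted values.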

Homo sapiens [3] = species on record: Homo sapiens; assay: Binding affinity to BLC2 i-motif promoter DNA in human U2932 MYC translocation-positive and BCL2 amplification-positive cells assessed as downregulation of BCL2 protein levels at 1 to 3 uM after 24 hrs by Western blot analysis
How it was run: (§2)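 Cell lines treated 24 h with compound up to 3 μM, with untreated and DMSO-treated controls. Lysates (20 μg total protein) probed by Western blot for BCL2 or MYC with antibodies at 1:1000; actin as loading control. Blots representative of triplicate experiments.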

U2932 [4] = assay: Potentiation of CPA-induced antitumor activity against human U2932 cells xenografted in SCID mouse assessed as reduction in tumor burden AUC at 10 mg/kg, ip for 5 days cotreated with 5 to 7.5 mg/kg NSC-338258 measured on day 9 to 15 post first treatment; assay type: functional, organism-based; how it was run: as §1
Homo sapiens [5] = species on record: Homo sapiens; assay: Binding affinity to BLC2 i-motif promoter DNA in BCL2 and MYC translocation-positive human VAL cells assessed as downregulation of Bcl2 mRNA levels at 1 to 3 uM after 24 hrs by qPCR method relative to control
How it was run: (§3)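 DLBCL lines grown in RPMI with 10% FBS (SUDHL4 15% FBS) and penicillin/streptomycin. Cells exposed for 24 h to rising concentrations up to 3 μM; DMSO as vehicle control. Total RNA isolated, target mRNA measured by TaqMan real-time qPCR, normalized to TBP and expressed relative to untreated cells; triplicate experiments, two-tailed t test.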

Homo sapiens [6] = species on record: Homo sapiens; assay: Binding affinity to BLC2 i-motif promoter DNA in MYC translocation-positive and BCL2 amplification-positive human U2932 cells assessed as downregulation of Bcl2 mRNA levels at 1 to 3 uM after 24 hrs by qPCR method relative to control; how it was run: as §3
Homo sapiens [7] = species on record: Homo sapiens; assay: Binding affinity to BLC2 i-motif promoter DNA in human VAL BCL2 and MYC translocation-positive cells assessed as downregulation of BCL2 protein levels at 1 to 3 uM after 24 hrs by Western blot analysis; how it was run: as §2
Homo sapiens [8] = species on record: Homo sapiens; assay: Binding affinity to c-myc G-quadruplex DNA in MYC translocation-positive and BCL2 amplification-positive human U2932 cells assessed as downregulation of MYC mRNA levels up to 3 uM after 24 hrs by qPCR method relative to control; how it was run: as §3
Homo sapiens [9] = species on record: Homo sapiens; assay: Binding affinity to BLC2 i-motif promoter DNA in human SUDHL4 BCL2 translocation-positive cells assessed as downregulation of BCL2 protein levels at 1 to 3 uM after 24 hrs by Western blot analysis; how it was run: as §2
Homo sapiens [10] = species on record: Homo sapiens; assay: Binding affinity to BLC2 i-motif promoter DNA in BCL2 translocation-positive human SUDHL4 cells assessed as downregulation of Bcl2 mRNA levels at 1 to 3 uM after 24 hrs by qPCR method; how it was run: as §3
Homo sapiens [11] = species on record: Homo sapiens; assay: Stabilization of BCL2 i-motif promoter DNA in BCL2 translocation-positive human SUDHL4 cells assessed as potentiation of CPA-induced apoptosis by measuring increase in caspase-3 activity at 3 uM after 24 hrs in presence of NSC-338258 by AFC based fluorescence assay (reference value: 30%)
Mus musculus [12] = assay: Reduction in Myc mRNA level in tumor of SCID mouse xenografted with human U2932 cells at 10 mg/kg, ip administered for 5 consecutive days cotreated with CPA and NSC-338258 by qPCR method; assay type: functional, organism-based
How it was run: (§4)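 Tumors from U2932 xenograft SCID mice given ip treatment daily for 5 days were harvested. Total RNA was taken from the same tumor preparations used for protein lysates, and MYC or BCL2 mRNA was quantified by TaqMan qPCR normalized to TBP. Comparisons were made with diluent-treated mice or CPA-only mice.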

Homo sapiens [13] = species on record: Homo sapiens; assay: Stabilization of BCL2 i-motif promoter DNA in MYC translocation-positive and BCL2 amplification-positive human U2932 cells assessed as potentiation of CPA-induced apoptosis by measuring increase in caspase-3 activity at 3 uM after 24 hrs in presence of NSC-338258 by AFC based fluorescence assay (reference value: 30%)
HT = assay: Down regulation of BLC2 mRNA level in human HT cells up to 3 uM after 24 hrs by qPCR method; assay type: functional, cell-based; how it was run: as §3
Homo sapiens [14] = species on record: Homo sapiens; assay: Binding affinity to c-myc G-quadruplex DNA in human HT cells assessed as downregulation of MYC protein levels up to 3 uM after 24 hrs by Western blot analysis; assay type: cell-based; how it was run: as §2
Homo sapiens [15] = species on record: Homo sapiens; assay: Stabilization of BCL2 i-motif promoter DNA in BCL2 and MYC translocation-positive human VAL cells assessed as potentiation of CPA-induced apoptosis by measuring increase in caspase-3 activity at 3 uM after 24 hrs in presence of NSC-338258 by AFC based fluorescence assay (reference value: 30%)
Homo sapiens [16] = species on record: Homo sapiens; assay: Binding affinity to c-myc G-quadruplex DNA in BCL2 translocation-positive human SUDHL4 cells assessed as downregulation of MYC mRNA levels up to 3 uM after 24 hrs by qPCR method relative to control; how it was run: as §3
U2932 [17] = assay: Potentiation of CPA-induced antitumor activity against human U2932 cells xenografted in SCID mouse assessed as tumor growth inhibition at 10 mg/kg, ip for 5 days cotreated with 7.5 mg/kg NSC-338258 measured on day 12 post first treatment (reference value: 67%); assay type: functional; how it was run: as §1
U2932 [18] = assay: Antitumor activity against human U2932 cells xenografted in SCID mouse assessed as reduction in tumor burden at 10 mg/kg, ip for 5 days cotreated with 5 to 7.5 mg/kg NSC-338258 measured on day 9 to 15 post first treatment
Mus musculus [19] = assay: Toxicity in scid mouse xenografted with human U2932 cells assessed as change in body weight at 10 mg/kg, ip administered for 5 consecutive days in presence of CPA; assay type: organism-based; settings: in vivo
How it was run: (§5)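 SCID mice (6−8 weeks, female or male, serum immunoglobulin ≤20 μg/mL by ELISA) implanted subcutaneously in left flank with 10 × 10^6 U2932 cells in 100 μL saline; pair-matched by tumor volume; dosed ip daily for 5 days; controls received all compound diluents; tumor volume a2 × b/2; outliers by Grubbs' test; two-tailed t test with Šidák–Bonferroni correction.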

U2932 [20] = assay: Potentiation of CPA-induced antitumor activity against human U2932 cells xenografted in SCID mouse assessed as tumor growth inhibition at 10 mg/kg, ip for 5 days cotreated with 7.5 mg/kg NSC-338258 measured on day 15 post first treatment (reference value: 44%); assay type: functional; how it was run: as §1
Mus musculus [21] = assay: Reduction in Bcl2 mRNA level in tumor of SCID mouse xenografted with human U2932 cells at 10 mg/kg, ip administered for 5 consecutive days cotreated with CPA and NSC-338258 by qPCR method; assay type: functional, organism-based; how it was run: as §4
Mus musculus [22] = assay: Toxicity in scid mouse xenografted with human U2932 cells assessed as change in body weight at 10 mg/kg, ip administered for 5 consecutive days in presence of CPA and NSC-338258; assay type: organism-based; settings: in vivo; how it was run: as §5

COc1ccc2c(c1)CN([C@@H](C)[C@H]1CC[C@H]3[C@@H]4CC[C@H]5C[C@@H](O)CC[C@]5(C)[C@H]4CC[C@]13C)CO2
TGI (U2932 [1]): 50%
fold change (FC) (Homo sapiens [2]): 1.7
Activity (Homo sapiens [3]): Active
Activity (U2932 [4]): Active
Activity (Homo sapiens [5]): 11 to 37%
Activity (Homo sapiens [6]): 11 to 37%
Activity (Homo sapiens [7]): Active
Activity (Homo sapiens [8]): inactive
Activity (Homo sapiens [9]): Active
Activity (Homo sapiens [10]): 11 to 37%
Activity (Homo sapiens [11]): 100%
Activity (Mus musculus [12]): Active
Activity (Homo sapiens [13]): 100%
Activity (HT): inactive
Activity (Homo sapiens [14]): inactive
Activity (Homo sapiens [15]): 100%
Activity (Homo sapiens [16]): inactive
TGI (U2932 [17]): 46%
Activity (U2932 [18]): inactive
Activity (Mus musculus [19]): Non-Toxic
TGI (U2932 [20]): 37%
Activity (Mus musculus [21]): Active
Activity (Mus musculus [22]): Non-Toxic
